{
  "source": "ChEMBL document CHEMBL2176910",
  "about": "“Identification of small molecule inhibitors of amyloid β-induced neuronal apoptosis acting through the imidazoline I(2) receptor” (J Med Chem, 2012)",
  "key": {"[1]": {"biological_target": "T1, Muscarinic acetylcholine receptor M5 (Homo sapiens) (UniProt P08912)", "T1 sequence (whole entry)": "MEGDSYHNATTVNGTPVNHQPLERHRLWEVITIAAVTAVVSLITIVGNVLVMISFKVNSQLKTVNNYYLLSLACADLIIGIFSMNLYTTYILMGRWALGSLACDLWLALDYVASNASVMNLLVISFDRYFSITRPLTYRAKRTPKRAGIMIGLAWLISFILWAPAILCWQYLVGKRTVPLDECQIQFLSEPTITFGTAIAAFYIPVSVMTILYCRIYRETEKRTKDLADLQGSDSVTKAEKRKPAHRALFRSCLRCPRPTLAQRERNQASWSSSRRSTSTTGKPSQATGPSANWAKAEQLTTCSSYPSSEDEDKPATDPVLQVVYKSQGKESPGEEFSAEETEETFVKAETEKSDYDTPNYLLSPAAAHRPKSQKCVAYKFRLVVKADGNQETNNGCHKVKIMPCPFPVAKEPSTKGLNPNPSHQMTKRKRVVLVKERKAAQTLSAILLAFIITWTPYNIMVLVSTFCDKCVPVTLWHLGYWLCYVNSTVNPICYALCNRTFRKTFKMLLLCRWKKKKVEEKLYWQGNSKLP", "assay": "Inhibition of radioligand binding to muscarinic M5 receptor at 10 uM", "in_short": "(§1)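 Part of an in vitro radioligand binding panel. Each target was tested against a potent standard radioligand for that site. The read-out was percent inhibition of specific binding, reported as an average value.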"}, "[2]": {"biological_target": "Melanocortin receptor 4 (Homo sapiens) (UniProt P32245)", "sequence (P32245 whole entry)": "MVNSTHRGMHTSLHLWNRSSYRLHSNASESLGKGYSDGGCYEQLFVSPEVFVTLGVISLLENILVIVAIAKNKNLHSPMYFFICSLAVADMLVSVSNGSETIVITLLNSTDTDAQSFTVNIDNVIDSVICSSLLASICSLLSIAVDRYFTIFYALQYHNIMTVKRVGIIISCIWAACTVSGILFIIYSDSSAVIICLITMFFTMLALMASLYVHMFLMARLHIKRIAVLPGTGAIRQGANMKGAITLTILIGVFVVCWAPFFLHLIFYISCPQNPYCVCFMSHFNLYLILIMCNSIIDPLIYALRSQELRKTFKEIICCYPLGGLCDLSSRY", "assay": "Inhibition of radioligand binding to MC4R at 10 uM"}, "Hippocampal neuron": {"test_system": "Hippocampal neuron", "assay": "Neuroprotective activity in mouse hippocampal neurons assessed as Abeta-induced neuronal apoptosis at 30 uM pre-incubated for 4 hrs before Abeta challenge for 72 hrs by TUNEL assay (reference value: 100%)", "type": "functional", "settings": "Hippocampus", "in_short": "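Aggregated Aβ (20 μM, 72 h) was applied to primary mouse hippocampal neurons with or without compound at 30 μM. Apoptosis was scored by TUNEL as the percentage of positive nuclei among total nuclei, referred to Aβ alone (100%). Medium-only cells were the negative control and DNase the positive control. n = 4, mean ± SEM, two-tailed Student's test.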"}, "[3]": {"biological_target": "T2, Muscarinic acetylcholine receptor M4 (Homo sapiens) (UniProt P08173)", "T2 sequence (whole entry)": "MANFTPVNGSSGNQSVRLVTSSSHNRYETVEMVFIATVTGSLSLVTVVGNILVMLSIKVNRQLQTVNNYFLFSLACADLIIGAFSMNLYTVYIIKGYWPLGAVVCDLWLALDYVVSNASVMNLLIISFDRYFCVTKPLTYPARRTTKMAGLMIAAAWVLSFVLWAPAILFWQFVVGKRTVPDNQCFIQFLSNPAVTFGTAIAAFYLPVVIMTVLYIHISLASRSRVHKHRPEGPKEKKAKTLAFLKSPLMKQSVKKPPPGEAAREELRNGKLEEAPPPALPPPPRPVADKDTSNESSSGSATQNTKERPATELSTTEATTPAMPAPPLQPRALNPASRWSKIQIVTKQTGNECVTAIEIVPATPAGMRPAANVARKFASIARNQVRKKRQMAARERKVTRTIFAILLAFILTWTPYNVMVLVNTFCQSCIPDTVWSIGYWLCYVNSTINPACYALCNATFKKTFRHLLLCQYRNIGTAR", "assay": "Inhibition of radioligand binding to muscarinic M4 receptor at 10 uM", "in_short": "as §1"}, "Rattus norvegicus": {"species": "Rattus norvegicus", "assay": "Displacement of [3H]idazoxan from rat cerebral cortex imidazole receptor 2 at 10 uM in presence of 1 uM yohimbine", "type": "tissue-based"}, "Nischarin": {"biological_target": "Nischarin (Homo sapiens, UniProt Q9Y2I1)", "sequence (Q9Y2I1 whole entry)": "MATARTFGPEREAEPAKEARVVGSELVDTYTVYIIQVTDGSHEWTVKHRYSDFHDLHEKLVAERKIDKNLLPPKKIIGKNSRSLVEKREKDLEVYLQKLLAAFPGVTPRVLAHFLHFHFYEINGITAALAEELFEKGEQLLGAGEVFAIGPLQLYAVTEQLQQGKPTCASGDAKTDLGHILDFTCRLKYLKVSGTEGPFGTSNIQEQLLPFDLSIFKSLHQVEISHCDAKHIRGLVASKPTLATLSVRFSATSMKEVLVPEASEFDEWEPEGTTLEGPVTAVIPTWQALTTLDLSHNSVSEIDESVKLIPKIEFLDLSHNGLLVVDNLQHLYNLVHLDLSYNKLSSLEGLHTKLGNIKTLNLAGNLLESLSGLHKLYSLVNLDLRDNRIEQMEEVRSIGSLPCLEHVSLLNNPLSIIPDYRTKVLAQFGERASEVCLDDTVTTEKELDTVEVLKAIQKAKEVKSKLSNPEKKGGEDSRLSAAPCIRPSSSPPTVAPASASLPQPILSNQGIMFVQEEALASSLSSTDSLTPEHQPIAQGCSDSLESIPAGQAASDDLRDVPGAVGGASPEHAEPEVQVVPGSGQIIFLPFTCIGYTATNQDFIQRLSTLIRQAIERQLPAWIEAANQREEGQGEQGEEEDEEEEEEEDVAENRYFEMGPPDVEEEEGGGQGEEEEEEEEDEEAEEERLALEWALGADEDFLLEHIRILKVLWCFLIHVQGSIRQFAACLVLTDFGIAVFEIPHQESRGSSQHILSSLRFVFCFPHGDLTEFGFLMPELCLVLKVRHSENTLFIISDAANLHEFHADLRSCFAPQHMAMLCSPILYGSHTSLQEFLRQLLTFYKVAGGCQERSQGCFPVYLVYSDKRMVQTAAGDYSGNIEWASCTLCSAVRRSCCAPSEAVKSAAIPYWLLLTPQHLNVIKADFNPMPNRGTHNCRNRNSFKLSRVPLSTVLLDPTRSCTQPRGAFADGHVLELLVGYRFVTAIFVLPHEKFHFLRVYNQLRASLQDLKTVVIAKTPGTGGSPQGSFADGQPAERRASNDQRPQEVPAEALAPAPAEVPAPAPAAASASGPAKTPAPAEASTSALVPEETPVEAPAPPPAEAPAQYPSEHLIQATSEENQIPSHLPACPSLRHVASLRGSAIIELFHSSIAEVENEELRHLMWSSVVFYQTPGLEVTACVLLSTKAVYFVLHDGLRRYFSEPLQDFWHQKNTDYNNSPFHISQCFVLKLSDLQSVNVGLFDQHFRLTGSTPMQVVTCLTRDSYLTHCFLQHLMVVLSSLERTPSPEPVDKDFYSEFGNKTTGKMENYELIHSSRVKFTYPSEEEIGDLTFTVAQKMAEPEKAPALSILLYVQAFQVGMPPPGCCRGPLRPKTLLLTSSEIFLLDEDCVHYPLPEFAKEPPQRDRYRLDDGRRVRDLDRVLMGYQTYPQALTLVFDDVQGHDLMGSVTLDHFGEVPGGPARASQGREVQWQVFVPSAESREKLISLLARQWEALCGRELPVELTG", "assay": "Inhibition of radioligand binding to imidazole receptor 1"}, "[4]": {"assay": "Inhibition of radioligand binding to Sigma receptor at 10 uM"}, "[5]": {"biological_target": "T3, MAO-B (amine oxidase [flavin-containing] B) (Homo sapiens, UniProt P27338)", "T3 sequence (P27338 whole entry)": "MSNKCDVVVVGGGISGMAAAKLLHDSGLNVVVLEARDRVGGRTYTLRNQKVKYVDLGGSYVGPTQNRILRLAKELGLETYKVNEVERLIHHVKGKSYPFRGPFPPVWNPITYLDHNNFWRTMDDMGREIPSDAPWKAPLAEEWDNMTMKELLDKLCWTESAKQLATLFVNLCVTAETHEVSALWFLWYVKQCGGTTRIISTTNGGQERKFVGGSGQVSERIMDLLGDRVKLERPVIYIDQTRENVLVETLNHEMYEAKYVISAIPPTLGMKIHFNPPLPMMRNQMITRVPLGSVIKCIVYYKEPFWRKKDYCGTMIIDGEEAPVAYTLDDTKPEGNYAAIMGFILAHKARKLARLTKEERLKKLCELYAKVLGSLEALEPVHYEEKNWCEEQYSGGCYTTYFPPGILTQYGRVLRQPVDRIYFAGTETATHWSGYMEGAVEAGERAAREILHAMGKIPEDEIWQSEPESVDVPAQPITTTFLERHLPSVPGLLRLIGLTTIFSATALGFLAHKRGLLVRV", "assay": "Inhibition of MAOB at 10 uM", "in_short": "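Radioligand binding panel. Values are average percentages of inhibition of specific binding, measured against potent standard ligands for each target.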"}},
  "note": "pKi: −log10 of the molar value. Calls of active or inactive are those of the source. The calls are words filed in the database; no cut-off is given here.",
  "data": [
    {"smiles": "CN(C)C(CN)c1ccccc1Cl", "note": "(configuration not stated)", "values": [
      {"measurement": "inhibition", "setting": "[1]", "result": "< 20", "unit": "%"},
      {"measurement": "inhibition", "setting": "[2]", "result": "< 20", "unit": "%"},
      {"measurement": "Activity", "setting": "Hippocampal neuron", "result": "Active"},
      {"measurement": "inhibition", "setting": "[3]", "result": "< 20", "unit": "%"},
      {"measurement": "inhibition", "setting": "Rattus norvegicus", "result": 43, "unit": "%"},
      {"measurement": "pKi", "setting": "Nischarin", "result": 5.28},
      {"measurement": "inhibition", "setting": "[4]", "result": "< 20", "unit": "%"},
      {"measurement": "inhibition at 10 µM", "setting": "[5]", "result": "< 20", "unit": "%"}
    ]},
    {"smiles": "NCC12CCC3CC(CC3C1)C2", "note": "(configuration not stated)", "values": [
      {"measurement": "inhibition", "setting": "[1]", "result": "< 20", "unit": "%"},
      {"measurement": "inhibition", "setting": "[2]", "result": "< 20", "unit": "%"},
      {"measurement": "Activity", "setting": "Hippocampal neuron", "result": "Active"},
      {"measurement": "inhibition", "setting": "[3]", "result": "< 20", "unit": "%"},
      {"measurement": "inhibition", "setting": "Rattus norvegicus", "result": 34, "unit": "%"},
      {"measurement": "inhibition", "setting": "[4]", "result": 39, "unit": "%"},
      {"measurement": "inhibition at 10 µM", "setting": "[5]", "result": "< 20", "unit": "%"}
    ]},
    {"smiles": "CN1CCNC(c2ccccc2)C1", "note": "(configuration not stated)", "values": [
      {"measurement": "inhibition", "setting": "[1]", "result": "< 20", "unit": "%"},
      {"measurement": "inhibition", "setting": "[2]", "result": "< 20", "unit": "%"},
      {"measurement": "Activity", "setting": "Hippocampal neuron", "result": "Active"},
      {"measurement": "inhibition", "setting": "[3]", "result": "< 20", "unit": "%"},
      {"measurement": "inhibition", "setting": "Rattus norvegicus", "result": 41, "unit": "%"},
      {"measurement": "inhibition", "setting": "[4]", "result": "< 20", "unit": "%"},
      {"measurement": "inhibition at 10 µM", "setting": "[5]", "result": "< 20", "unit": "%"}
    ]}
  ]
}
